Data reported in ChEMBL document CHEMBL1139436, “Quantitative structure-activity relationship of sesquiterpene lactones as inhibitors of the transcription factor NF-kappaB” (J Med Chem, 2004).

Legend:
[1] = biological target: T1, Nuclear factor NF-kappa-B complex (Homo sapiens) (UniProt Q00653+P19838+Q04206); assay: (§1) Concentration required for complete inhibition of Nuclear factor kappa B DNA binding; type: protein-complex assay
Procedure, shortened: (§2)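 Jurkat T cells (RPMI 1640, 10% FCS, penicillin/streptomycin) pretreated 1 h with sesquiterpene lactone, first at 10, 20, 50, 100 μM, then 1–5 μM or 200–300 μM as needed. Stimulated 1 h with 200 U/mL TNF-α. Total extracts (Totex high-salt buffer) analysed by EMSA with ³²P-labeled NF-κB oligonucleotide, 25 min at room temperature. IC100 is the lowest tested level fully blocking binding; intermediate values assigned the higher level. Each experiment reproduced at least once.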

[2] = biological target: T1, Nuclear factor NF-kappa-B complex (Homo sapiens); assay: as §1; type: protein-complex assay; design: unit not given here; procedure, shortened: as §2

T1 sequence (P19838 whole entry, looked up): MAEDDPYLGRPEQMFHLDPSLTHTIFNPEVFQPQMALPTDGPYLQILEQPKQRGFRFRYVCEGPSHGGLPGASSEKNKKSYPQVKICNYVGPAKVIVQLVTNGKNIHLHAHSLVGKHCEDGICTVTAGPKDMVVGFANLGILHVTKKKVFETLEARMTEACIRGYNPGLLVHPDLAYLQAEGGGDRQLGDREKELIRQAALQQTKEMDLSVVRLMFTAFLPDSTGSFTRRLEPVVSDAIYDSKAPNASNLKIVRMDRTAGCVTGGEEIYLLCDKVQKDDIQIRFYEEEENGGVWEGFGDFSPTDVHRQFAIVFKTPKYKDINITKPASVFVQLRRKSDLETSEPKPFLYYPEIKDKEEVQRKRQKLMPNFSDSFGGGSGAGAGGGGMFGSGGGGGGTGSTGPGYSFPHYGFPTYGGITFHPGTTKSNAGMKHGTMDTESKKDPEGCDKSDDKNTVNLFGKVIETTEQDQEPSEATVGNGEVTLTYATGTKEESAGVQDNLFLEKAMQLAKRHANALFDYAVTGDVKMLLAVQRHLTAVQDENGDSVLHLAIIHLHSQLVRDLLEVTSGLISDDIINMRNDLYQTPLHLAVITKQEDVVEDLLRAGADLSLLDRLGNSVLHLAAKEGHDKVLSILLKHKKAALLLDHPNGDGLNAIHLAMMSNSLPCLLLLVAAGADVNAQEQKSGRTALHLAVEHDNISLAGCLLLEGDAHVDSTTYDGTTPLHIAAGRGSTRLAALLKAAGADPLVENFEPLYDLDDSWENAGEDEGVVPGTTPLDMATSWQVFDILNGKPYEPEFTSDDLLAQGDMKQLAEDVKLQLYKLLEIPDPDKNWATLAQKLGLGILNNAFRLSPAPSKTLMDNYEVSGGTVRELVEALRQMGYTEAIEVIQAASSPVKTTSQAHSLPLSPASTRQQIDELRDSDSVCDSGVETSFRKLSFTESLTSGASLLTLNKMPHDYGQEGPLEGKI
T1 sequence (Q00653 whole entry, looked up): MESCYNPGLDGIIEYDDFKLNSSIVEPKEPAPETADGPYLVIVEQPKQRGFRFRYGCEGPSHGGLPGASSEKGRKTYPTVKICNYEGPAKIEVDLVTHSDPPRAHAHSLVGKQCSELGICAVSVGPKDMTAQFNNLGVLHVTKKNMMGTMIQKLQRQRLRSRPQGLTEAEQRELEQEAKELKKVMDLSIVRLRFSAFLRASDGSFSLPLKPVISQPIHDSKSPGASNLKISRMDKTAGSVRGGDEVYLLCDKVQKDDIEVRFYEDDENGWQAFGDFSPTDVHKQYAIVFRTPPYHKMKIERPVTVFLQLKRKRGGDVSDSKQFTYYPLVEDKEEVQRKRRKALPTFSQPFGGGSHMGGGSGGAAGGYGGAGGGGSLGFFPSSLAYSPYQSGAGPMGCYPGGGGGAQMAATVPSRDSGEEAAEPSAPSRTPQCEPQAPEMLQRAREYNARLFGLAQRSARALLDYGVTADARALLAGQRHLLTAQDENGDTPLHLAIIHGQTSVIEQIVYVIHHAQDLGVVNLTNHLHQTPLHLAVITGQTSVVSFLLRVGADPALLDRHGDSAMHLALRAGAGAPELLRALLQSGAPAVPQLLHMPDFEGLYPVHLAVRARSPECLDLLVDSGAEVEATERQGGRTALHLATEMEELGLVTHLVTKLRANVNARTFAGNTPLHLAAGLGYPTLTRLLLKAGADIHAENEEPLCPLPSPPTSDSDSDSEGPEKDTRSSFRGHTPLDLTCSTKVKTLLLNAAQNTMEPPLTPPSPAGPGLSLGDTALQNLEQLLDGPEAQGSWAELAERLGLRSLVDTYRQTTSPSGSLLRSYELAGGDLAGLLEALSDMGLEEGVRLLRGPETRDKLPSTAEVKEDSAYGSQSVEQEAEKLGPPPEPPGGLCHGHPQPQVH
T1 sequence (Q04206 whole entry, looked up): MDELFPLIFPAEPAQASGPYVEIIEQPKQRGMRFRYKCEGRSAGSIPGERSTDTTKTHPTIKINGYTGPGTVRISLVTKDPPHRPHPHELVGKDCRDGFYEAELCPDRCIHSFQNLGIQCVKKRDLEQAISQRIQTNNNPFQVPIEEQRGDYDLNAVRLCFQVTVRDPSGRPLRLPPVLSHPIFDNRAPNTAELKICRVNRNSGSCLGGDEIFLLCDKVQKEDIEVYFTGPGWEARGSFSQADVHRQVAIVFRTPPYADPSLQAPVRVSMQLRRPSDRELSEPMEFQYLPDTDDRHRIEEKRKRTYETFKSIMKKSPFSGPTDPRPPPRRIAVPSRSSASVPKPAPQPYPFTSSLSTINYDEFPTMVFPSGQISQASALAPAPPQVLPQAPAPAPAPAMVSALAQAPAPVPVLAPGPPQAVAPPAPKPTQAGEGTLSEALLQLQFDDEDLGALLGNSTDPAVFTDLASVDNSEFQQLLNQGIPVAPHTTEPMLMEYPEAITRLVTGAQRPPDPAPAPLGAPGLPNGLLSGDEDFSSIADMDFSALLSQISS

| SMILES | IC100 [1] | pIC100 [2] |
| --- | --- | --- |
| C=C1C(=O)O[C@@H]2/C=C(/COC(=O)C(C)C)CC/C=C(/CO)[C@H](O)C[C@@H]12 | 100 µM | -2 |
| C=C1C(=O)O[C@@H]2/C=C(/COC(=O)CC(C)C)CC/C=C(/CO)C(=O)C[C@@H]12 (stereo in doubt; 5) | 12.5 µM | -1.09 |
| C=C1C(=O)O[C@@H]2C3=C(C(=O)C[C@@H]3C)[C@@H](C)CC[C@@H]12 | 20 µM | -1.3 |
| CC(=O)O[C@H]1[C@@H]2[C@H](C)C(=O)O[C@@H]2C[C@@H](C)[C@@H]2C=CC(=O)[C@]21C | 200 µM |  |
| C=C(C)C(=O)O[C@H]1[C@H]2C(=C)C(=O)O[C@@H]2/C=C(/COC(C)=O)CC/C=C(/C=O)[C@@H]1O | 5 µM | -0.69 |
| C=C1C(=O)O[C@@H]2/C=C(/CO)C3=CC(=O)[C@@](C)(C[C@@H](OC(=O)/C(C)=C/C)[C@@H]12)O3 | 5 µM | -0.69 |
| C=C1[C@H](O)C[C@H](O)[C@]2(C)CC[C@H]3C(=C)C(=O)O[C@@H]3[C@@H]12 | 100 µM |  |
| CC[C@@H](C)[C@@]1(O)O[C@H]2C[C@@]3(C)OC(=CC3=O)/C(COC(C)=O)=C\[C@H]3OC(=O)[C@@]1(C)C23 (stereo partly drawn) | 5 µM | -0.69 |
| C=C1C(=O)O[C@@H]2C[C@H](C)[C@@H]3CC(=O)C(C)=C3C[C@H]12 | 50 µM |  |
| C=C(C)C(=O)O[C@@H]1C[C@]2(C)CC[C@@](OC)(O2)/C(C)=C\[C@H]2OC(=O)C(=C)[C@@H]21 | 200 µM | -2.3 |
| C=C1[C@@H]2[C@H]3OC(=O)C(=C)[C@@H]3CC[C@](C)(O)[C@@H]2C[C@@H]1O | 200 µM | -2.3 |
| C=C1C(=O)O[C@@H]2/C=C(/C)C3=CC(=O)[C@@](C)(C[C@@H](OC(=O)/C(C)=C/C)[C@@H]12)O3 | 5 µM | -0.69 |
| C=C1C(=O)O[C@@H]2[C@H]3C(C)=CC[C@H](O)[C@]3(C)CC[C@@H]12 | 300 µM |  |
| C=C1C(=O)O[C@H]2C3=C(C(=O)C[C@@H]3C)[C@@H](C)CC[C@@H]12 | 20 µM | -1.3 |
| C=C1C(=O)O[C@]23C[C@H]1CCC(COC(C)=O)=C2C(=O)C=C3C | 100 µM |  |
| C=C1C(=O)O[C@H]2C[C@H](C)C3=CC(=O)[C@H](C)C3C[C@H]12 (stereo partly drawn) | 20 µM | -1.3 |
| C=C(C)C(=O)O[C@H]1/C(C=O)=C\CC/C(C)=C\[C@H]2OC(=O)C(=C)[C@@H]2[C@@H]1O | 5 µM | -0.69 |
| C=C1C(=O)O[C@]23C[C@H]1CCC(CO)=C2C(=O)C=C3C | 50 µM |  |
| C=C(C)C(=O)O[C@H]1C/C(C)=C/C(=O)/C=C(/C)[C@H](O)[C@H]2OC(=O)C(=C)[C@@H]21 | 10 µM | -1 |
| C=C(C)C(=O)O[C@@H]1C=C(C=O)CCCC(=C)[C@H](O)[C@H]2OC(=O)C(=C)[C@@H]21 | 10 µM | -1 |
| C=C1C(=O)O[C@@H]2C[C@@]3(C)CC(=O)C(OC(C)=O)=C(C)C3C[C@H]12 (stereo partly drawn) | 100 µM |  |
| C=C(C)C(=O)O[C@H]1C[C@@]2(C)OC(=CC2=O)C(=C)[C@@H](Cl)[C@H]2OC(=O)C(=C)[C@@H]21 | 5 µM | -0.69 |
| C=C(C)C(=O)O[C@H]1[C@@H]2[C@H](C)C(=O)O[C@@H]2C[C@@H](C)[C@@H]2C=CC(=O)[C@]21C | 100 µM |  |
| C=C(C)C(=O)O[C@@H]1C[C@@](C)(O)[C@@H]2C(=O)C=C(C)[C@@H]2[C@H]2OC(=O)C(=C)[C@@H]21 | 20 µM | -1.3 |
| C=C1C(=O)O[C@H]2[C@H]1[C@@H](OC(=O)/C(C)=C/C)C/C(C)=C/C(=O)/C=C(/C)[C@@H]2O | 10 µM | -1 |
| C[C@@H]1C[C@H]2OC(=O)[C@@H](C)[C@H]2[C@H](O)[C@]2(C)C(=O)C=C[C@@H]12 | 200 µM |  |
| C=C(C)C(=O)O[C@H]1[C@H]2C(=C)C(=O)O[C@@H]2[C@@H](O)C(=C)CC/C=C(/C=O)[C@@H]1OC(C)=O | 10 µM | -1 |

| SMILES | IC100 [1] | pIC100 [2] |
| --- | --- | --- |
| C=C1[C@@H]2[C@H]3OC(=O)C(=C)[C@@H]3CCC(=C)[C@@H]2C[C@@H]1OC(C)=O | 100 µM |  |
| C=C1C(=O)O[C@@H]2[C@@H]3[C@@](C)(CC[C@@H]12)[C@@H](O)C[C@H]1O[C@@]31C | 200 µM |  |
| C=C1C[C@@H]2OC(=O)C(=C)[C@H]2[C@H](O)/C=C(\C)CCC1=O | 50 µM | -1.69 |
| C=C1C(=O)O[C@@H]2C[C@H](C)C3=C(C[C@H]12)[C@@H](C)CC3=O | 20 µM | -1.3 |
| C=C1[C@H](O)C[C@@H](O)[C@]2(C)CC[C@H]3C(=C)C(=O)O[C@@H]3[C@@H]12 | 200 µM |  |
| C=C1C(=O)O[C@H]2C/C(CO)=C\CC/C(COC(=O)C(C)CC)=C\C[C@H]12 (stereo partly drawn) | 50 µM | -1.69 |
| C=C1C(=O)C=C2[C@H]1C[C@@H]1C(=C)C(=O)O[C@@H]1C[C@@H]2C | 10 µM | -1 |
| C=C1C(=O)O[C@@H]2[C@H]3C(C)=CC[C@H]3[C@](C)(O)C[C@H](OC(C)=O)[C@@H]12 | 20 µM | -1.3 |
| C=C1C(=O)O[C@H]2[C@H]1[C@H](OC(=O)C(C)C)[C@@H](OC(C)=O)/C(C=O)=C\CCC1(CO1)[C@@H]2O (stereo partly drawn) | 5 µM | -0.69 |
| C=C(C)C(=O)O[C@@H]1CC(C)=C2C(=O)C=C(C)[C@@H]2[C@H]2OC(=O)C(=C)[C@@H]21 | 10 µM | -1 |
| C=C1C(=O)O[C@@H]2[C@H]3C(C)=CC[C@@H](O)[C@]3(C)CC[C@@H]12 | 100 µM |  |
| C=C1C(=O)O[C@@H]2[C@H]3C(C)=CC(=O)C3=C(C)CC[C@@H]12 | 50 µM |  |
| C=C1C(=O)O[C@@H]2C[C@@H](C)[C@@H]3CCC(=O)[C@@]3(C)C[C@H]12 | 50 µM |  |
| C=C1C(=O)O[C@@H]2/C=C(/C)CC/C=C(/C)CC[C@@H]12 | 50 µM |  |
| C=C1C(=O)O[C@@H]2C[C@@]3(C)[C@H](OC(C)=O)CC[C@](O)(COC(=O)C(C)C)[C@@H]3C[C@H]12 | 100 µM |  |
| C=C1C(=O)O[C@@H]2C[C@@]3(C)[C@H](O)CC[C@@](O)(COC(=O)C(C)C)[C@@H]3C[C@H]12 | 200 µM |  |
| C=C1C(=O)O[C@@H]2C[C@@]3(C)[C@H](O)CC[C@](O)(COC(=O)C(C)C)[C@@H]3C[C@H]12 | 200 µM |  |
| C=C1C(=O)O[C@@H]2C[C@@H](C)[C@@H]3C=CC(=O)[C@@]3(C)[C@@H](O)[C@H]12 | 10 µM |  |
| C=C1C(=O)O[C@@H]2C[C@@H](C)[C@@H]3[C@@H](OC(C)=O)C[C@@H](O)[C@@]3(C)C[C@H]12 | 200 µM |  |
| C=C1C(=O)OC2[C@H]3O[C@]3(C)CC/C=C(/C)CC[C@@H]12 (stereo partly drawn) | 20 µM |  |
| C/C=C(\C)C(=O)O[C@H]1[C@@H]2[C@H](C)C(=O)O[C@@H]2C[C@@H](C)[C@@H]2C=CC(=O)[C@]21C | 100 µM |  |
| C=C1C(=O)O[C@H]2CC(=C)[C@H](O)CC/C(C)=C/[C@@H](O)[C@H]12 | 50 µM |  |
| C=C1C(=O)OC2C[C@@H](C)[C@@H]3C=CC(=O)[C@@]3(C)[C@H](O)[C@H]12 (single isomer, unassigned) | 20 µM |  |
| C=C1C(=O)O[C@@H]2C[C@@]3(C)[C@H](O)CC=C(COC(=O)C(C)C)[C@@H]3C[C@H]12 | 50 µM |  |
| C=C1C(=O)O[C@H]2[C@H]1[C@H](OC(=O)[C@@]1(C)O[C@H]1C)[C@@H](OC(C)=O)/C(C(=O)OC)=C\CC[C@@]1(C)O[C@@H]21 | 10 µM |  |
| C=C1C(=O)O[C@@H]2C[C@@H](C)[C@@H]3C=CC(=O)[C@@]3(C)[C@@H](OC(=O)C(C)C)[C@H]12 | 20 µM |  |
